Where “and” joins values, the source holds several entries; their conditions need not be identical. Equal entries are not always repeated.
System: U2OS
Experiment: Multiplex assay against U2OS
Format: toxicity, cell-based
Details: human
Method in brief: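 Compound was added to live cells that had been stained at seeding with Hoechst33342, BioTracker Green Microtubule Cytoskeleton Dye, MitoTracker Red and Annexin V Alexa Fluor 680, and imaging followed on a CQ1 microscope at 37°C and 5% CO2. CellPathfinder machine-learning gating divided cells into Hoechst high-intensity objects or normal cells, normal cells into healthy, pyknosed or fragmented nuclei, and pyknosed cells into mitotic or apoptotic. Tubulin, mitochondrial-mass and membrane-permeability phenotypes are per cents of healthy-nucleus cells.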

[1] = 12 h, 1 µM, compound concentration 1 uM
[2] = 12 h, 10 µM, compound concentration 10 uM
[3] = 24 h, 1 µM, compound concentration 1 uM
[4] = 24 h, 10 µM, compound concentration 10 uM
[5] = 48 h, 1 µM, compound concentration 1 uM
[6] = 48 h, 10 µM, compound concentration 10 uM

Cl.Cl.OCCOCCN1CCN(C(c2ccccc2)c2ccc(Cl)cc2)CC1 (centres undefined) [HYDROXYZINE HYDROCHLORIDE]
Population Apoptotic (%) [1]: 60% and 80%
Population Fragmented Nuclei (%) [1]: 29% and 13%
Population Healthy Nuclei (%) [1]: 61% and 78%
Population Hoechst High Intensity Objects (%) [1]: 0% and 1%
Population Membrane Permeable-Phenotype (%) [1]: 11% and 9%
Population Mitochondria Different-Phenotype (%) [1]: 4% and 6%
Population Mitotic Cells (%) [1]: 40% and 20%
Population Normal (%) [1]: 99% and 98%
Population Pyknosed Nuclei (%) [1]: 9% and 7%
Population Tubulin-Different-Phenotype (%) [1]: 7% and 8%
Total Cell Count [1]: 208 and 139
Population Apoptotic (%) [2]: 58% and 88%
Population Fragmented Nuclei (%) [2]: 20% and 26%
Population Healthy Nuclei (%) [2]: 66%
Population Hoechst High Intensity Objects (%) [2]: 1% and 2%
Population Membrane Permeable-Phenotype (%) [2]: 9% and 5%
Population Mitochondria Different-Phenotype (%) [2]: 10% and 7%
Population Normal (%) [2]: 98% and 97%
Population Pyknosed Nuclei (%) [2]: 13% and 6%
Population Tubulin-Different-Phenotype (%) [2]: 6% and 7%
Total Cell Count [2]: 316 and 141
Population Apoptotic (%) [3]: 96% and 77%
Population Fragmented Nuclei (%) [3]: 25% and 9%
Population Healthy Nuclei (%) [3]: 63% and 77%
Population Hoechst High Intensity Objects (%) [3]: 1% and 2%
Population Membrane Permeable-Phenotype (%) [3]: 8% and 5%
Population Mitochondria Different-Phenotype (%) [3]: 4% and 1%
Population Normal (%) [3]: 98% and 97%
Population Pyknosed Nuclei (%) [3]: 10% and 12%
Population Tubulin-Different-Phenotype (%) [3]: 7% and 1%
Total Cell Count [3]: 232 and 148
Population Apoptotic (%) [4]: 73% and 61%
Population Fragmented Nuclei (%) [4]: 23% and 31%
Population Healthy Nuclei (%) [4]: 63% and 60%
Population Hoechst High Intensity Objects (%) [4]: 2%
Population Membrane Permeable-Phenotype (%) [4]: 10% and 12%
Population Mitochondria Different-Phenotype (%) [4]: 8% and 13%
Population Mitotic Cells (%) [4]: 26% and 38%
Population Normal (%) [4]: 97%
Population Pyknosed Nuclei (%) [4]: 12% and 7%
Population Tubulin-Different-Phenotype (%) [4]: 4% and 9%
Total Cell Count [4]: 359 and 168
Population Apoptotic (%) [5]: 89% and 90%
Population Fragmented Nuclei (%) [5]: 24% and 14%
Population Healthy Nuclei (%) [5]: 62% and 76%
Population Hoechst High Intensity Objects (%) [5]: 2%
Population Membrane Permeable-Phenotype (%) [5]: 4% and 5%
Population Mitochondria Different-Phenotype (%) [5]: 3%
Population Mitotic Cells (%) [5]: 10%
Population Normal (%) [5]: 97%
Population Pyknosed Nuclei (%) [5]: 13% and 8%
Population Tubulin-Different-Phenotype (%) [5]: 4% and 0%
Total Cell Count [5]: 300 and 230
Population Apoptotic (%) [6]: 83%
Population Fragmented Nuclei (%) [6]: 17% and 27%
Population Healthy Nuclei (%) [6]: 68% and 64%
Population Hoechst High Intensity Objects (%) [6]: 2% and 5%
Population Membrane Permeable-Phenotype (%) [6]: 8% and 10%
Population Mitochondria Different-Phenotype (%) [6]: 6% and 5%
Population Mitotic Cells (%) [6]: 16%
Population Normal (%) [6]: 97% and 94%
Population Pyknosed Nuclei (%) [6]: 13% and 8%
Population Tubulin-Different-Phenotype (%) [6]: 4% and 5%
Total Cell Count [6]: 456 and 231

Cc1c(-c2cc(-c3ccccc3Cl)no2)cnn1C1CCNCC1.Cl
Population Apoptotic (%) [1]: 35.85% and 50%
Population Fragmented Nuclei (%) [1]: 2.99% and 1.04%
Population Healthy Nuclei (%) [1]: 85.68% and 82.29%
Population Hoechst High Intensity Objects (%) [1]: 0%
Population Membrane Permeable-Phenotype (%) [1]: 0.5% and 3.8%
Population Mitochondria Different-Phenotype (%) [1]: 0% and 8.86%
Population Mitotic Cells (%) [1]: 64.15% and 50%
Population Normal (%) [1]: 100%
Population Pyknosed Nuclei (%) [1]: 11.32% and 16.67%
Population Tubulin-Different-Phenotype (%) [1]: 1.5% and 1.9%
Total Cell Count [1]: 468 and 192
Population Apoptotic (%) [2]: 35.61% and 27.88%
Population Fragmented Nuclei (%) [2]: 0.94% and 2.96%
Population Healthy Nuclei (%) [2]: 57.68% and 20%
Population Hoechst High Intensity Objects (%) [2]: 0%
Population Membrane Permeable-Phenotype (%) [2]: 28.26% and 22.22%
Population Mitotic Cells (%) [2]: 64.39% and 72.12%
Population Normal (%) [2]: 100%
Population Pyknosed Nuclei (%) [2]: 41.38% and 77.04%
Population Tubulin-Different-Phenotype (%) [2]: 85.87% and 88.89%
Total Cell Count [2]: 319 and 135
Population Apoptotic (%) [3]: 37.5% and 39.02%
Population Fragmented Nuclei (%) [3]: 2.05% and 3.23%
Population Healthy Nuclei (%) [3]: 87.85% and 80.24%
Population Hoechst High Intensity Objects (%) [3]: 0%
Population Membrane Permeable-Phenotype (%) [3]: 0.18% and 2.01%
Population Mitochondria Different-Phenotype (%) [3]: 0.18% and 7.54%
Population Mitotic Cells (%) [3]: 62.5% and 60.98%
Population Normal (%) [3]: 100%
Population Pyknosed Nuclei (%) [3]: 10.09% and 16.53%
Population Tubulin-Different-Phenotype (%) [3]: 1.08% and 1.51%
Total Cell Count [3]: 634 and 248
Population Apoptotic (%) [4]: 38.83% and 47.71%
Population Fragmented Nuclei (%) [4]: 2.56% and 6.16%
Population Healthy Nuclei (%) [4]: 49.23% and 19.18%
Population Hoechst High Intensity Objects (%) [4]: 0% and 0.68%
Population Membrane Permeable-Phenotype (%) [4]: 21.88% and 17.86%
Population Mitotic Cells (%) [4]: 61.17% and 52.29%
Population Normal (%) [4]: 100% and 99.32%
Population Pyknosed Nuclei (%) [4]: 48.21% and 74.66%
Population Tubulin-Different-Phenotype (%) [4]: 79.17% and 60.71%
Total Cell Count [4]: 390 and 147
Population Apoptotic (%) [5]: 42.02% and 57.78%
Population Fragmented Nuclei (%) [5]: 2.39% and 2.74%
Population Healthy Nuclei (%) [5]: 86.66% and 84.93%
Population Hoechst High Intensity Objects (%) [5]: 0%
Population Membrane Permeable-Phenotype (%) [5]: 1.59% and 2.58%
Population Mitochondria Different-Phenotype (%) [5]: 0.11% and 7.74%
Population Mitotic Cells (%) [5]: 57.98% and 42.22%
Population Normal (%) [5]: 100%
Population Pyknosed Nuclei (%) [5]: 10.95% and 12.33%
Population Tubulin-Different-Phenotype (%) [5]: 2.23% and 3.55%
Total Cell Count [5]: 1087 and 365
Population Apoptotic (%) [6]: 59.43% and 95.93%
Population Fragmented Nuclei (%) [6]: 1.36% and 2.17%
Population Hoechst High Intensity Objects (%) [6]: 0.68% and 0%
Population Normal (%) [6]: 99.32% and 100%
Population Pyknosed Nuclei (%) [6]: 55.33% and 89.13%
Population Tubulin-Different-Phenotype (%) [6]: 49.21% and 50%

N#Cc1c(Oc2cccc(OS(=O)(=O)CCCC(F)(F)F)c2)cccc1C(F)(F)F
Population Apoptotic (%) [1]: 77% and 81%
Population Fragmented Nuclei (%) [1]: 27% and 12%
Population Healthy Nuclei (%) [1]: 61% and 76%
Population Hoechst High Intensity Objects (%) [1]: 3% and 0%
Population Membrane Permeable-Phenotype (%) [1]: 4% and 7%
Population Mitochondria Different-Phenotype (%) [1]: 2% and 7%
Population Mitotic Cells (%) [1]: 22% and 18%
Population Normal (%) [1]: 96% and 99%
Population Pyknosed Nuclei (%) [1]: 10%
Population Tubulin-Different-Phenotype (%) [1]: 0% and 8%
Total Cell Count [1]: 220 and 109
Population Apoptotic (%) [2]: 78% and 90%
Population Fragmented Nuclei (%) [2]: 27% and 14%
Population Healthy Nuclei (%) [2]: 63% and 75%
Population Hoechst High Intensity Objects (%) [2]: 3% and 0%
Population Membrane Permeable-Phenotype (%) [2]: 11% and 21%
Population Mitochondria Different-Phenotype (%) [2]: 8% and 4%
Population Mitotic Cells (%) [2]: 21% and 9%
Population Normal (%) [2]: 96% and 99%
Population Pyknosed Nuclei (%) [2]: 8% and 9%
Population Tubulin-Different-Phenotype (%) [2]: 7%
Total Cell Count [2]: 222 and 112
Population Apoptotic (%) [3]: 75% and 90%
Population Fragmented Nuclei (%) [3]: 25% and 12%
Population Healthy Nuclei (%) [3]: 61% and 79%
Population Hoechst High Intensity Objects (%) [3]: 2% and 1%
Population Membrane Permeable-Phenotype (%) [3]: 4% and 11%
Population Mitochondria Different-Phenotype (%) [3]: 2% and 3%
Population Mitotic Cells (%) [3]: 24% and 10%
Population Normal (%) [3]: 97% and 98%
Population Pyknosed Nuclei (%) [3]: 12% and 7%
Population Tubulin-Different-Phenotype (%) [3]: 3% and 7%
Total Cell Count [3]: 263 and 130
Population Apoptotic (%) [4]: 66%
Population Fragmented Nuclei (%) [4]: 26% and 9%
Population Healthy Nuclei (%) [4]: 66% and 83%
Population Hoechst High Intensity Objects (%) [4]: 6% and 3%
Population Membrane Permeable-Phenotype (%) [4]: 10% and 11%
Population Mitochondria Different-Phenotype (%) [4]: 8% and 0%
Population Mitotic Cells (%) [4]: 33%
Population Normal (%) [4]: 93% and 96%
Population Pyknosed Nuclei (%) [4]: 7%
Population Tubulin-Different-Phenotype (%) [4]: 5% and 7%
Total Cell Count [4]: 252 and 130
Population Apoptotic (%) [5]: 87% and 100%
Population Fragmented Nuclei (%) [5]: 17% and 16%
Population Healthy Nuclei (%) [5]: 70% and 73%
Population Hoechst High Intensity Objects (%) [5]: 3% and 2%
Population Membrane Permeable-Phenotype (%) [5]: 4% and 9%
Population Mitochondria Different-Phenotype (%) [5]: 0% and 4%
Population Mitotic Cells (%) [5]: 12% and 0%
Population Normal (%) [5]: 96% and 97%
Population Pyknosed Nuclei (%) [5]: 11% and 9%
Population Tubulin-Different-Phenotype (%) [5]: 3% and 7%
Total Cell Count [5]: 361 and 195
Population Apoptotic (%) [6]: 91% and 100%
Population Fragmented Nuclei (%) [6]: 23% and 11%
Population Healthy Nuclei (%) [6]: 64% and 77%
Population Hoechst High Intensity Objects (%) [6]: 4% and 3%
Population Membrane Permeable-Phenotype (%) [6]: 10% and 13%
Population Mitochondria Different-Phenotype (%) [6]: 6% and 4%
Population Mitotic Cells (%) [6]: 8% and 0%
Population Normal (%) [6]: 95% and 96%
Population Pyknosed Nuclei (%) [6]: 11% and 10%
Population Tubulin-Different-Phenotype (%) [6]: 6% and 7%
Total Cell Count [6]: 328 and 184

Source: ChEMBL document CHEMBL5724801, “EUbOPEN Chemogenomics Library - Multiplex” (2024)
